One block for each compound: values may come before it.
Experiments:
[1] = Half life in rat at 1 mg/kg, iv; format: ADME, organism-based; conditions: in vivo
[2] = target: T1, CDK2/Cyclin A2 (Homo sapiens) (UniProt P24941+P20248); assay: Inhibition of CDK2/CycA (unknown origin) at 0.1 uM; format: protein-complex assay
[3] = Volume of distribution at steady state in rat at 1 mg/kg, iv; format: ADME, organism-based; conditions: in vivo, read-out: Vdss
[4] = target: Tyrosine-protein kinase JAK2 (Homo sapiens, UniProt O60674); assay: Inhibition of human JAK2 assessed as reduction in phosphorylation of Biotin-Lyn-Substrate-2 after 1 hr in presence of ATP by ELISA
Tyrosine-protein kinase JAK2, sequence (O60674 whole entry): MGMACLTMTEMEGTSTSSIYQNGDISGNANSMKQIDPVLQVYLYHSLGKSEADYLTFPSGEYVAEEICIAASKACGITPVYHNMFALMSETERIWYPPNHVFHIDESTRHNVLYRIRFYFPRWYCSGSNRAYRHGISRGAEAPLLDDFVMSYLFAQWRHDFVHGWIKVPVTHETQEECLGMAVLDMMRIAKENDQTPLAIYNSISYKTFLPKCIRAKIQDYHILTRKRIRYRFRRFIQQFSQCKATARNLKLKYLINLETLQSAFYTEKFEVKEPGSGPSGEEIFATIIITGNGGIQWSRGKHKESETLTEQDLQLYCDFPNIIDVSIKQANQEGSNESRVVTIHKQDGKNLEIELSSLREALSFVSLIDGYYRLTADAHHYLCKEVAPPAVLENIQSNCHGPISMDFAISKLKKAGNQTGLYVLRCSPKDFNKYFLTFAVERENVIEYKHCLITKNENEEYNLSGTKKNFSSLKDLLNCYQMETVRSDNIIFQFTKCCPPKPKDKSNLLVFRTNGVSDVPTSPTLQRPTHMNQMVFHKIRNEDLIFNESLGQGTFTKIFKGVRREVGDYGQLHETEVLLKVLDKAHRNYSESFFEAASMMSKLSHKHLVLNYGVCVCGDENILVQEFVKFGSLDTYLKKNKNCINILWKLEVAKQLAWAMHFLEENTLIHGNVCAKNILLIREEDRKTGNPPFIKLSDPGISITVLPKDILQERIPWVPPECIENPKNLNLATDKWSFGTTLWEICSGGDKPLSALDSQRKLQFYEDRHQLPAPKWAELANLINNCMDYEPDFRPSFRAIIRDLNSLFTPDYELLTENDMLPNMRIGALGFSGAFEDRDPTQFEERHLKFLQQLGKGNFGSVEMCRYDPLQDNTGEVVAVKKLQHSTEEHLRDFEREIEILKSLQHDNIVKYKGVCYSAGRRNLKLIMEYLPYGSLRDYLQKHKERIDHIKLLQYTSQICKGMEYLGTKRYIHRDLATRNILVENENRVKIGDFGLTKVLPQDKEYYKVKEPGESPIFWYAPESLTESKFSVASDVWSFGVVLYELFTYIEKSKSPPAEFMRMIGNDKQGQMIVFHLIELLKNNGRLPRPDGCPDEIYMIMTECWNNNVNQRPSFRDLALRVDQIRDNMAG

[5] = target: Mitogen-activated protein kinase kinase kinase 9 (Homo sapiens) (UniProt P80192); assay: Inhibition of MLK1 (unknown origin) at 1 uM
Mitogen-activated protein kinase kinase kinase 9 (Homo sapiens), sequence (P80192 whole entry, looked up): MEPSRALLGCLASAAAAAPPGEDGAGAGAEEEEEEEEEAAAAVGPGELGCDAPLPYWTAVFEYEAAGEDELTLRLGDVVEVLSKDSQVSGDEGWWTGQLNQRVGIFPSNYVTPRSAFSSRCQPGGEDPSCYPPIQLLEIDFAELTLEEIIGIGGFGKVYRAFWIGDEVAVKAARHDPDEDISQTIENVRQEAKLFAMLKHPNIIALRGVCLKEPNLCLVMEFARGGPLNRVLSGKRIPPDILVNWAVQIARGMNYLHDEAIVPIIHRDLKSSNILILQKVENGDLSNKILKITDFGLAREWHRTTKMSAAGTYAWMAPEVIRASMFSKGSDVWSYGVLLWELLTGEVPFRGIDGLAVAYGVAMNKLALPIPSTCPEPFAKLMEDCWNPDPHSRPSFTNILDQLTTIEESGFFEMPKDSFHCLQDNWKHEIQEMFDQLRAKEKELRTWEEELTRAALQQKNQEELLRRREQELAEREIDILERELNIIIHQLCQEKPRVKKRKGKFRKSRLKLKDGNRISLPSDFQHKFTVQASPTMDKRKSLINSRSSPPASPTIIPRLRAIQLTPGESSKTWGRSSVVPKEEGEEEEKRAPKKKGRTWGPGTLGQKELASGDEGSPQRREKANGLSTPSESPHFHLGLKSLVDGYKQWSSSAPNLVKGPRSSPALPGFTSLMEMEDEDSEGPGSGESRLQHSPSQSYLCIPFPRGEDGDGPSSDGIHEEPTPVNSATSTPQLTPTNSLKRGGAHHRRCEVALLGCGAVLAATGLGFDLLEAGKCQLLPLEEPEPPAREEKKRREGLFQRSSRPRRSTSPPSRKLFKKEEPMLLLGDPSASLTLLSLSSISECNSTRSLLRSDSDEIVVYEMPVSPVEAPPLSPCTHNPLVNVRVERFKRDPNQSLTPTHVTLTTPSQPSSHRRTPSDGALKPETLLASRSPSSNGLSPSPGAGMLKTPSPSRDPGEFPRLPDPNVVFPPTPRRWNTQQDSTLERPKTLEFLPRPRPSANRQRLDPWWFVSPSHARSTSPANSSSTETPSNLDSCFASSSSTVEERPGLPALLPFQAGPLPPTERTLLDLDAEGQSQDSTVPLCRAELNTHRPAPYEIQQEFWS

[6] = AUC (0 to 24 hrs) in rat at 1 mg/kg, po; format: ADME, organism-based; design: dose 1 mg/kg, time < 24 hr, route oral; conditions: in vivo
[7] = Effective permeability of the compound at pH 6.5 by PAMPA; format: ADME; conditions: read-out: Peff
How it was run: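 Parallel artificial membrane permeability assay, donor buffer pH 6.5; effective permeability reported in cm/sec (n=3).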

[8] = target: Serine/threonine-protein kinase Chk1 (Homo sapiens) (UniProt O14757); assay: Inhibition of CHK1 (unknown origin) at 1 uM
[9] = target: Tyrosine-protein kinase ZAP-70 (Homo sapiens) (UniProt P43403); assay: Inhibition of ZAP70 (unknown origin) at 1 uM
[10] = target: Casein kinase I isoform delta (Homo sapiens) (UniProt P48730); assay: Inhibition of CK1delta (unknown origin) at 1 uM
[11] = target: Tyrosine-protein kinase JAK1 (Homo sapiens, UniProt P23458); assay: Inhibition of human JAK1 assessed as reduction in phosphorylation of Biotin-Lyn-Substrate-2 after 1 hr in presence of ATP by ELISA
Tyrosine-protein kinase JAK1, sequence (P23458 whole entry): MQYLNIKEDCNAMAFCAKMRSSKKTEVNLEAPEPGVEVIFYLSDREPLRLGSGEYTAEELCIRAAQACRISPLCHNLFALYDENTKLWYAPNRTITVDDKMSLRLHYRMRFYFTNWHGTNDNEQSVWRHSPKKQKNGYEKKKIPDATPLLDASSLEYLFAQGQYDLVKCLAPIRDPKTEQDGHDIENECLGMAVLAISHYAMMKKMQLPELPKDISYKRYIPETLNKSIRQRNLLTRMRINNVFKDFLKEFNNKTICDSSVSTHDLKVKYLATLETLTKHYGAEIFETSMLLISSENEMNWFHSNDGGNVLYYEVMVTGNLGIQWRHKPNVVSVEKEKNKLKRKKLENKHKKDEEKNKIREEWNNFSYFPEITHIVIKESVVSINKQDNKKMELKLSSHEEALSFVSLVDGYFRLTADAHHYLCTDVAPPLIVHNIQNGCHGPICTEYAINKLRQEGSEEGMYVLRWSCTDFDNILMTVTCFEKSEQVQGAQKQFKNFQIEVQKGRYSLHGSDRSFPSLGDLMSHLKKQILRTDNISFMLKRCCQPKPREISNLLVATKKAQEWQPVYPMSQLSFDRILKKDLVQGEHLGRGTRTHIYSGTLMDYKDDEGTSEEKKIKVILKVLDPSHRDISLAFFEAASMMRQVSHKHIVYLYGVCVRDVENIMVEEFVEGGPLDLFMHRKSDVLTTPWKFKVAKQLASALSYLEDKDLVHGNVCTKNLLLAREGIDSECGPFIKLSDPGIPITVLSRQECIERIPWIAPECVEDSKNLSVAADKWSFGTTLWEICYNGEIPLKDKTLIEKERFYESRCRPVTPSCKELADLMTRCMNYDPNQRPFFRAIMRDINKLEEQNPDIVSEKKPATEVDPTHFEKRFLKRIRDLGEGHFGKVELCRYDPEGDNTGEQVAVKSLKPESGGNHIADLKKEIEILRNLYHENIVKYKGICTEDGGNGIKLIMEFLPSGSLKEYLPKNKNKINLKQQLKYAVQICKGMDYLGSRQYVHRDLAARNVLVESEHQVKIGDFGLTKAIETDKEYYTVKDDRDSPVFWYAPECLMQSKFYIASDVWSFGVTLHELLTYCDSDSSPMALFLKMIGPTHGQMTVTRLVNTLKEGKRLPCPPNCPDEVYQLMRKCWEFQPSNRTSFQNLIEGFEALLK

[12] = target: High affinity nerve growth factor receptor (Homo sapiens) (UniProt P04629); assay: Inhibition of TRKA (unknown origin) at 0.1 uM
High affinity nerve growth factor receptor (Homo sapiens), sequence (P04629 33-796 limits assumed): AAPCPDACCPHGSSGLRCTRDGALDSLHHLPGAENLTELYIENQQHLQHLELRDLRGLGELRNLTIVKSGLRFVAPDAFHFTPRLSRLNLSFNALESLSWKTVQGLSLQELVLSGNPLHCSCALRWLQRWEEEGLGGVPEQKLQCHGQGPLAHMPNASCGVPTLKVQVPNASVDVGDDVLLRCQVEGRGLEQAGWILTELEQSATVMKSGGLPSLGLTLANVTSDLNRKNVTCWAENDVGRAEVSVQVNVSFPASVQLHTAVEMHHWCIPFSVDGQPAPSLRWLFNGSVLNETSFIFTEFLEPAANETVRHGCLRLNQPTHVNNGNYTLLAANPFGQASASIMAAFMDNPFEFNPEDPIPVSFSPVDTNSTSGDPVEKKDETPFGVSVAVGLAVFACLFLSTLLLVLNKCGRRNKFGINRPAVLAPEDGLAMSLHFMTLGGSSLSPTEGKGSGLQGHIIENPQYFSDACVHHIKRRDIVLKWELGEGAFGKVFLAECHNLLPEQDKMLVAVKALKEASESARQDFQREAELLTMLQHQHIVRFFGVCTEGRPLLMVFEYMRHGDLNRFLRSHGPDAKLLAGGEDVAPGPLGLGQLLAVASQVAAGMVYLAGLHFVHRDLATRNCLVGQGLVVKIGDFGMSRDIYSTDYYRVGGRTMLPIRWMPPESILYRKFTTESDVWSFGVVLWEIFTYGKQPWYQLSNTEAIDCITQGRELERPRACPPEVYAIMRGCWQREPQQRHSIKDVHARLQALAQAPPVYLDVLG

[13] = AUC (0 to 24 hrs) in rat at 1 mg/kg, iv; format: ADME, organism-based; design: dose 1 mg/kg, time < 24 hr, route intravenous; conditions: in vivo
[14] = target: Tyrosine-protein kinase ABL1 (Homo sapiens) (UniProt P00519); assay: Inhibition of ABL (unknown origin) at 1 uM
[15] = target: High affinity nerve growth factor receptor (Homo sapiens) (UniProt P04629); assay: Inhibition of TRKA (unknown origin) at 1 uM
[16] = target: Voltage-gated inwardly rectifying potassium channel KCNH2 (Homo sapiens, UniProt Q12809); assay: Inhibition of human ERG expressed in CHO-K1 cells after 10 mins by Rb efflux assay; format: cell-based
[17] = Cmax in rat at 1 mg/kg, po; format: ADME, organism-based; design: dose 1 mg/kg, route oral; conditions: in vivo
[18] = Intrinsic clearance in rat liver microsomes in presence of NADPH; format: ADME, Microsome; conditions: read-out: CLH
How it was run: (§1)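 Incubation with rat or human liver microsomes plus NADPH-generating system; intrinsic clearance expressed as mL/min/kg (n=2).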

[19] = Intrinsic clearance in human liver microsomes in presence of NADPH; format: ADME, Microsome; conditions: read-out: CLH; how it was run: as §1
[20] = Oral bioavailability in rat at 1 mg/kg; format: ADME, organism-based; conditions: in vivo
[21] = target: Receptor tyrosine-protein kinase erbB-2 (Homo sapiens) (UniProt P04626); assay: Inhibition of HER2 (unknown origin) at 1 uM
Rattus norvegicus [22] = assay: Immunomodulatory activity in ACI-to-Lewis rat heterotopic cardiac transplant model assessed as cardiac allograft survival at 10 mg/kg, po coadministered with tacrolimus at 0.02 mg/kg, im dosed from day of transplantation once daily for 14 consecutive days; format: functional
How it was run: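 ACI rat hearts transplanted heterotopically into Lewis recipients. Oral drug given once daily for 14 consecutive days starting on the day of operation. In the combination arm, tacrolimus was given intramuscularly once daily. Cardiac allograft survival was checked by daily palpation for 28 days and expressed as median survival time (MST).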

[23] = Total clearance in rat at 1 mg/kg, iv; format: ADME, organism-based; conditions: in vivo
[24] = target: Focal adhesion kinase 1 (Homo sapiens) (UniProt Q05397); assay: Inhibition of FAK (unknown origin) at 1 uM
[25] = target: Aurora kinase C (Homo sapiens) (UniProt Q9UQB9); assay: Inhibition of AurC (unknown origin) at 1 uM
Aurora kinase C (Homo sapiens), sequence (Q9UQB9 whole entry): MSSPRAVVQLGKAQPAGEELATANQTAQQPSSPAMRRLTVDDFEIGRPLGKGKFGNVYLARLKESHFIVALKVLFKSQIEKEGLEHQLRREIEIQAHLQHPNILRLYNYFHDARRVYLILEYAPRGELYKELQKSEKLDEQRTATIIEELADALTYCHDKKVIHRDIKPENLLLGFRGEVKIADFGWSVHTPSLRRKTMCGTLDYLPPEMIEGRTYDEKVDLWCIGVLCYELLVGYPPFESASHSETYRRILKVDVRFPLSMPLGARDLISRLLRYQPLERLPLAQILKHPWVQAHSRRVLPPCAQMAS

[26] = target: RAC-alpha serine/threonine-protein kinase (Homo sapiens) (UniProt P31749); assay: Inhibition of AKT1 (unknown origin) at 1 uM
RAC-alpha serine/threonine-protein kinase (Homo sapiens), sequence (P31749 whole entry): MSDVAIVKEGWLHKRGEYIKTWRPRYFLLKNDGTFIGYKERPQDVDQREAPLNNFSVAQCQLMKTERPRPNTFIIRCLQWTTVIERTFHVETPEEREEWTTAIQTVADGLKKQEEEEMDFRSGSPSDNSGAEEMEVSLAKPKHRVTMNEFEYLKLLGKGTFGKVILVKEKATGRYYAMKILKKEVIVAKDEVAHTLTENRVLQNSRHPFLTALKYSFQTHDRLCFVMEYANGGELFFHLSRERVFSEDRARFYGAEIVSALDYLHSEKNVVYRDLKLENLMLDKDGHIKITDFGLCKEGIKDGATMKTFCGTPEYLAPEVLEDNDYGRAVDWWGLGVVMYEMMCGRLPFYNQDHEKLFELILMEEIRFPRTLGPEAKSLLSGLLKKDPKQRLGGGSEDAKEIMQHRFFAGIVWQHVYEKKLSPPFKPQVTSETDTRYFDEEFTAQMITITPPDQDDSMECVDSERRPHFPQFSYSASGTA

[27] = target: Tyrosine-protein kinase BTK (Homo sapiens) (UniProt Q06187); assay: Inhibition of BTK (unknown origin) at 1 uM
[28] = Tmax in rat at 1 mg/kg, po; format: ADME, organism-based; conditions: in vivo
[29] = target: Angiopoietin-1 receptor (Homo sapiens) (UniProt Q02763); assay: Inhibition of TIE2 (unknown origin) at 1 uM
[30] = target: Mitogen-activated protein kinase kinase kinase 9 (Homo sapiens) (UniProt P80192); assay: Inhibition of MLK1 (unknown origin) at 0.01 uM
[31] = target: Bone morphogenetic protein receptor type-1A (Homo sapiens) (UniProt P36894); assay: Inhibition of BMPR1A (unknown origin) at 1 uM
[32] = target: T1, CDK2/Cyclin A2 (Homo sapiens); assay: Inhibition of CDK2/CycA (unknown origin) at 1 uM; format: protein-complex assay
[33] = target: T1, CDK2/Cyclin A2 (Homo sapiens); assay: Inhibition of CDK2/CycA (unknown origin) at 0.01 uM; format: protein-complex assay
[34] = target: High affinity nerve growth factor receptor (Homo sapiens) (UniProt P04629); assay: Inhibition of TRKA (unknown origin) at 0.01 uM
[35] = target: Calcium/calmodulin-dependent protein kinase type II subunit alpha (Homo sapiens) (UniProt Q9UQM7); assay: Inhibition of CaMK2alpha (unknown origin) at 1 uM
[36] = target: Epidermal growth factor receptor (Homo sapiens) (UniProt P00533); assay: Inhibition of EGFR (unknown origin) at 1 uM
[37] = target: Mitogen-activated protein kinase kinase kinase 9 (Homo sapiens) (UniProt P80192); assay: Inhibition of MLK1 (unknown origin) at 0.1 uM
[38] = target: Ephrin type-A receptor 2 (Homo sapiens) (UniProt P29317); assay: Inhibition of EPHA2 (unknown origin) at 1 uM
[39] = target: T2, Tyrosine-protein kinase JAK3 (Homo sapiens, UniProt P52333); assay: Inhibition of human JAK3 assessed as reduction in phosphorylation of Biotin-Lyn-Substrate-2 after 1 hr in presence of ATP by ELISA
T2 sequence (P52333 whole entry): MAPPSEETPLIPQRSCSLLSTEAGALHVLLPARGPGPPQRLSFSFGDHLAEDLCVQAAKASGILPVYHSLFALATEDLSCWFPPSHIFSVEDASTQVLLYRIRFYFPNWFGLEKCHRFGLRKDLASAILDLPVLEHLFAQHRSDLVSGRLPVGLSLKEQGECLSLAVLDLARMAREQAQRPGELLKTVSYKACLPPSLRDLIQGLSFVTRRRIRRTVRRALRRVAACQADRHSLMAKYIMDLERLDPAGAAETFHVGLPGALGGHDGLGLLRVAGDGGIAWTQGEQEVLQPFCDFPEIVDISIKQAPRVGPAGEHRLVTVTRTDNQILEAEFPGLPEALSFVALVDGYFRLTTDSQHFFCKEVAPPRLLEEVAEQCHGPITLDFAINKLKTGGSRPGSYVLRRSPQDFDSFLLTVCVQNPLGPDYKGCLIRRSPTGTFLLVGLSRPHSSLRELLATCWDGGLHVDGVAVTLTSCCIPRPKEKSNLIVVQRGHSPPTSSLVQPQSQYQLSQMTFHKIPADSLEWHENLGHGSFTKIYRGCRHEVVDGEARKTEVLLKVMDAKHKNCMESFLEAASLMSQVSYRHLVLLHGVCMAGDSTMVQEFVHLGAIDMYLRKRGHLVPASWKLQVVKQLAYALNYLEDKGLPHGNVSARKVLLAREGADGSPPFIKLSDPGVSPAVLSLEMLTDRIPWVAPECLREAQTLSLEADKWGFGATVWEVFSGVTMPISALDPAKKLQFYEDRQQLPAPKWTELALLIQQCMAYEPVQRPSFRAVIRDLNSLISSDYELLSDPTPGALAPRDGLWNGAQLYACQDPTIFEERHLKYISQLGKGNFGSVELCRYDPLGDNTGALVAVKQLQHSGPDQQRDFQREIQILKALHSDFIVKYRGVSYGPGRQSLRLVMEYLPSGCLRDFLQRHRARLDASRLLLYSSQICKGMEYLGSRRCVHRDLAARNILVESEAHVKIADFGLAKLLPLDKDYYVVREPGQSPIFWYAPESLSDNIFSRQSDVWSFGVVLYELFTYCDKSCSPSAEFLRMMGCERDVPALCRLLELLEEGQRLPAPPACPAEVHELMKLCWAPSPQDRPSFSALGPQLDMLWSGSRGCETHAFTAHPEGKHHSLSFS

Rattus norvegicus [40] = assay: Immunomodulatory activity in ACI-to-Lewis rat heterotopic cardiac transplant model assessed as mean survival time at 0.02 mg/kg, im dosed from day of transplantation once daily for 14 consecutive days measured for 28 days; format: functional
[41] = target: Tyrosine-protein kinase JAK3 (Homo sapiens) (UniProt P52333); assay: Inhibition of human JAK3 assessed as phosphorylation of Biotin-Lyn-Substrate-2 at 1 uM after 1 hr in presence of ATP by ELISA

Compound: Cc1nccc(Nc2cc(NC3CCN(c4ccc(C#N)cc4)CC3)c(C(N)=O)cn2)n1
half-life [1]: 3.4 h
inhibition [2]: 76%
Vd [3]: 3.5 L/kg
IC50 [4]: 3.5 nM
inhibition [5]: 96%
AUC(0-t) at 24 h [6]: 278 ng·h/mL
Papp [7]: > 30 ×10⁻⁶ cm/s
inhibition [8]: 33%
inhibition [9]: -2%
inhibition [10]: 25%
IC50 [11]: 4.2 nM
inhibition [12]: 49%
AUC(0-t) at 24 h [13]: 1180 ng·h/mL
inhibition [14]: 54%
inhibition [15]: 94%
IC50 [16]: > 100000 nM
Cmax [17]: 52.9 ng/mL
CLint scaled [18]: 146 mL/min/kg
CLint scaled [19]: 109 mL/min/kg
bioavailability [20]: 23.6%
inhibition [21]: 14%
MST (Rattus norvegicus [22]): 22.5 days
clearance [23]: 14.3 mL/min/kg
inhibition [24]: 18%
inhibition [25]: 28%
inhibition [26]: 10%
inhibition [27]: 49%
Tmax [28]: 0.4 h
inhibition [29]: 8%
inhibition [30]: 26%
inhibition [31]: 3%
inhibition [32]: 96%
inhibition [33]: 27%
inhibition [34]: 8%
inhibition [35]: -1%
inhibition [36]: 19%
inhibition [37]: 84%
inhibition [38]: 11%

Compound: C=CC[C@@H]1/C=C(\C)C[C@H](C)C[C@H](OC)[C@H]2O[C@@](O)(C(=O)C(=O)N3CCCC[C@H]3C(=O)O[C@H](/C(C)=C/[C@@H]3CC[C@@H](O)[C@H](OC)C3)[C@H](C)[C@@H](O)CC1=O)[C@H](C)C[C@@H]2OC [TACROLIMUS ANHYDROUS]
MST (Rattus norvegicus [40]): 6.5 days

Compound: Cc1nccc(Nc2cc(N[C@@H]3CCN(c4ccc(C#N)cn4)C[C@@H]3F)c(C(N)=O)cn2)n1
IC50 [11]: 0.24 nM
IC50 [16]: > 100000 nM

Compound: CN(c1ccccc1)c1cc(NCc2ccccc2)c(C(N)=O)cn1
IC50 [39]: > 1000 nM
inhibition [41]: 40%

Compound: NC(=O)c1cnc(N)cc1NCc1ccccc1
IC50 [39]: > 1000 nM
inhibition [41]: 41%

Compound: Cc1nccc(Nc2cc(NC3CCN(c4ccc(C#N)cn4)CC3)c(C(N)=O)cn2)n1
IC50 [4]: 3.2 nM
IC50 [11]: 5.4 nM
IC50 [16]: 8100 nM

Second part, led by results:

IC50 [39]: 37 nM
Compound: C[C@@H]1CCCC[C@@H]1Nc1cc(Nc2ccccc2)ncc1C(N)=O

IC50 [4]: 4.1 nM
IC50 [39]: 0.72 nM
IC50 [11]: 2.5 nM
Compound: N#Cc1ccc(N2CCC(Nc3cc(Nc4cnccn4)ncc3C(N)=O)CC2)nc1
IC50 [16]: 7700 nM

IC50 [4]: 130 nM
IC50 [39]: 25 nM
Compound: Cc1nc2ccc(Nc3cc(NC4CCN(c5ccc(C#N)cn5)CC4)c(C(N)=O)cn3)cc2o1

IC50 [39]: 0.46 nM
IC50 [11]: 2.9 nM
Compound: N#Cc1ccc(N2CCC(Nc3cc(Nc4ccccn4)ncc3C(N)=O)CC2)nc1
IC50 [16]: 360 nM

IC50 [4]: 400 nM
IC50 [39]: 22 nM
Compound: Cc1nc2cc(Nc3cc(NC4CCN(c5ccc(C#N)cn5)CC4)c(C(N)=O)cn3)ccc2o1

IC50 [4]: 5.3 nM
IC50 [39]: 1.1 nM
IC50 [11]: 6.7 nM
Compound: Cc1cnc(Nc2cc(NC3CCN(c4ccc(C#N)cn4)CC3)c(C(N)=O)cn2)cn1
IC50 [16]: 4800 nM

IC50 [4]: 4 nM
IC50 [39]: 1 nM
IC50 [11]: 1.9 nM
Compound: Cc1cncc(Nc2cc(NC3CCN(c4ccc(C#N)cn4)CC3)c(C(N)=O)cn2)n1
IC50 [16]: 5400 nM

IC50 [4]: 5.5 nM
IC50 [39]: 0.61 nM
IC50 [11]: 3.5 nM
Compound: N#Cc1ccc(N2CCC(Nc3cc(Nc4ccncn4)ncc3C(N)=O)CC2)nc1
IC50 [16]: 17000 nM

IC50 [4]: 190 nM
IC50 [39]: 18 nM
Compound: N#Cc1ccc(N2CCC(Nc3cc(Nc4ccccc4)ncc3C(N)=O)CC2)nc1

Source: ChEMBL document CHEMBL4428070, “Design, synthesis, and evaluation of 4,6-diaminonicotinamide derivatives as novel and potent immunomodulators targeting JAK3” (Bioorg Med Chem, 2016)
